Reference: ChEMBL document CHEMBL1142894, “Preparation of 5-aryl-3-alkylthio-l,2,4-triazoles and corresponding sulfones with antiinflammatory-analgesic activity” (Bioorg Med Chem, 2007)
Active and inactive are the calls of the source. No cut-off for these calls is given here.

How the values were obtained:
Mus musculus [1] = experiment: Acute toxicity in Swiss albino mouse assessed as lethal effect at 25 mg/kg/day, po after 72 hrs; format: organism-based; design: route oral; settings: in vivo
Method in brief: (§1)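 Oral single dose suspended in 0.5% carboxymethylcellulose, given after a 24 h fast; food and water returned 1 h after dosing. Vehicle-only controls. Mice observed at 1 h, then once daily for 72 h, for toxic signs and mortality.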

Mus musculus [2] = experiment: Antiinflammatory activity against carrageenan-induced paw edema in Swiss albino mouse assessed as swelling thickness at 100 mg/kg, po after 90 mins; format: functional
Method in brief: (§2)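 Oral dosing in 0.5% CMC; vehicle to controls. Then carrageenan (0.5 mg/25 ll, freshly suspended in 154 mM saline) injected into the right hind paw subplantar tissue; saline into the left paw. Right-left footpad thickness difference measured by dial gauge calliper every 90 min over 6 h. Inhibition % is relative to vehicle control. n = 6; mean ± SEM.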

Mus musculus [3] = experiment: Acute toxicity in Swiss albino mouse assessed as lethal effect at 100 mg/kg/day, po after 72 hrs; format: organism-based; design: route oral; settings: in vivo; method in brief: as §1
Mus musculus [4] = experiment: Acute toxicity in Swiss albino mouse assessed as lethal effect at 50 mg/kg/day, po after 72 hrs; format: organism-based; design: route oral; settings: in vivo; method in brief: as §1
Mus musculus [5] = experiment: Antiinflammatory activity against carrageenan-induced paw edema in Swiss albino mouse assessed as swelling thickness at 100 mg/kg, po after 360 mins; format: functional; method in brief: as §2
Mus musculus [6] = experiment: Antiinflammatory activity against carrageenan-induced paw edema in Swiss albino mouse assessed as swelling thickness at 100 mg/kg, po after 270 mins; format: functional; method in brief: as §2
Mus musculus [7] = experiment: Analgesic activity against p-benzoquinone-induced abdominal constriction in Swiss albino mouse assessed as number of writhings at 100 mg/kg, po; format: functional, Abdomen
Method in brief: (§3)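 Test samples given orally in 0.5% CMC; vehicle to controls. 60 min later, 2.5% (v/v) p-benzoquinone in distilled water, 0.1 ml/10 g, given i.p. Mice housed singly; writhes counted for 15 min starting 5 min after injection. Activity is % change from vehicle controls. n = 6; mean ± SEM.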

Mus musculus [8] = experiment: Antiinflammatory activity against carrageenan-induced paw edema in Swiss albino mouse assessed as swelling thickness at 100 mg/kg, po after 180 mins; format: functional; method in brief: as §2
Mus musculus [9] = experiment: Acute toxicity in Swiss albino mouse assessed as lethal effect at 200 mg/kg/day, po after 72 hrs; format: organism-based; design: route oral; settings: in vivo; method in brief: as §1
Mus musculus [10] = experiment: Gastric-ulcerogenic effect in Swiss albino mouse assessed as lesions at 100 mg/kg, po; format: functional, organism-based; design: dose 100 mg/kg
Method in brief: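 Mice killed under deep ether anesthesia 3 h after the writhing test; the oral dose in 0.5% CMC was the one used in that test. Stomachs removed, opened along the great curvature and examined under a dissecting microscope for lesions or bleeding. Reported as ratio of ulceration; n = 6.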

Mus musculus [11] = experiment: Inhibition of p-benzoquinone-induced writhing in Swiss albino mouse at 100 mg/kg, po relative to control; format: functional
Method in brief: (§4)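 Mice, n = 6 per group, dosed orally with a suspension in 0.5% sodium CMC. 60 min later, 0.1 ml/10 g of 2.5% […] p-benzoquinone in distilled water given ip. Abdominal writhes counted per animal for 15 min, starting 5 min after injection. Expressed as % change in mean writhing count versus vehicle controls.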

Mus musculus [12] = experiment: Inhibition of carrageenan-induced paw edema in Swiss albino mouse at 100 mg/kg, po after 360 mins relative to control; format: functional; settings: 6 h; method in brief: as §2
Mus musculus [13] = experiment: Inhibition of carrageenan-induced paw edema in Swiss albino mouse at 100 mg/kg, po after 90 mins relative to control; format: functional; settings: 1.5 h; method in brief: as §2
Mus musculus [14] = experiment: Inhibition of carrageenan-induced paw edema in Swiss albino mouse at 100 mg/kg, po after 180 mins relative to control; format: functional; settings: 3 h; method in brief: as §2
Mus musculus [15] = experiment: Inhibition of carrageenan-induced paw edema in Swiss albino mouse at 100 mg/kg, po after 270 mins relative to control; format: functional; settings: 4.5 h; method in brief: as §2
Mus musculus [16] = experiment: Inhibition of p-benzoquinone-induced writhing in Swiss albino mouse at 200 mg/kg, po relative to control; format: functional; method in brief: as §4
Mus musculus [17] = experiment: Analgesic activity against p-benzoquinone-induced abdominal constriction in Swiss albino mouse assessed as number of writhings at 200 mg/kg, po; format: functional, Abdomen; method in brief: as §3

SMILES | Activity (Mus musculus [1]) | Activity (Mus musculus [2]) | Activity (Mus musculus [3]) | Activity (Mus musculus [4]) | Activity (Mus musculus [5]) | Activity (Mus musculus [6]) | Activity (Mus musculus [7]) | Activity (Mus musculus [8]) | Activity (Mus musculus [9]) | Activity (Mus musculus [10]) | inhibition in vivo at 100 mg/kg (Mus musculus [11]) | inhibition in vivo at 100 mg/kg (Mus musculus [12]) | inhibition in vivo at 100 mg/kg (Mus musculus [13]) | inhibition in vivo at 100 mg/kg (Mus musculus [14]) | inhibition in vivo at 100 mg/kg (Mus musculus [15]) | inhibition in vivo at 200 mg/kg (Mus musculus [16]) | Activity (Mus musculus [17])
CSc1nc(-c2ccc(Br)cc2)n[nH]1 | Non-toxic | 46.9 10^-2mm | Non-toxic | Non-toxic | 70.9 10^-2mm | 63.3 10^-2mm | 58.9 | 54.1 10^-2mm | Non-toxic |  |  |  |  |  |  |  | 
CSc1nc(-c2cccc(Br)c2)n[nH]1 | Non-toxic | 47.5 10^-2mm | Non-toxic | Non-toxic | 79.5 10^-2mm | 67.7 10^-2mm | 46.8 | 57.3 10^-2mm | Non-toxic | Active | 1.1% |  |  |  |  |  | 
CS(=O)(=O)c1nc(-c2ccc(Br)cc2)n[nH]1 | Non-toxic | 51.2 10^-2mm | Non-toxic | Non-toxic | 64 10^-2mm | 59.5 10^-2mm | 49.4 | 55.2 10^-2mm | Non-toxic |  |  |  |  |  |  |  | 
CSc1nc(-c2ccccc2)n[nH]1 | Non-toxic | 38.1 10^-2mm | Non-toxic | Non-toxic | 54.4 10^-2mm | 47.6 10^-2mm | 40.2 | 44.5 10^-2mm | Non-toxic |  | 15% | 20.9% | 14.9% | 13.6% | 19% |  | 
CCSc1nc(-c2cccc(Br)c2)n[nH]1 | Non-toxic | 48.5 10^-2mm | Non-toxic | Non-toxic | 58.3 10^-2mm | 55.3 10^-2mm | 51.5 | 52.3 10^-2mm | Non-toxic | Active |  |  |  |  |  |  | 
CCSc1nc(-c2ccc(Br)cc2)n[nH]1 | Non-toxic | 59.6 10^-2mm | Non-toxic | Non-toxic | 88.3 10^-2mm | 78.2 10^-2mm | 49.2 | 69.2 10^-2mm | Non-toxic |  |  |  |  |  |  |  | 
CS(=O)(=O)c1nc(-c2ccccc2)n[nH]1 | Non-toxic | 44.2 10^-2mm | Non-toxic | Non-toxic | 56.7 10^-2mm | 47.5 10^-2mm | 37.4 | 45.2 10^-2mm | Non-toxic | Active | 20.9% |  | 1.3% | 12.2% | 19.2% |  | 
CCSc1nc(-c2ccccc2)n[nH]1 | Non-toxic | 46 10^-2mm | Non-toxic | Non-toxic | 54.7 10^-2mm | 51.2 10^-2mm | 46.1 | 48.3 10^-2mm | Non-toxic | Active | 2.5% |  |  |  |  |  | 
CSc1n[nH]c(-c2ccc(Cl)cc2)n1 | Non-toxic |  | Non-toxic | Non-toxic |  |  |  |  | Non-toxic |  |  |  |  |  |  |  | 
CC(=O)Oc1ccccc1C(=O)O [ASPIRIN] |  |  |  |  |  |  | 21.2 |  |  |  | 55.2% |  |  |  |  | 53.6% | 23.8
CCS(=O)(=O)c1nc(-c2cccc(Br)c2)n[nH]1 | Non-toxic | 68.8 10^-2mm | Non-toxic | Non-toxic | 91.7 10^-2mm | 85.6 10^-2mm | 45.2 | 74.9 10^-2mm | Non-toxic |  | 4.4% |  |  |  |  |  | 
CSc1nc(-c2ccccc2Cl)n[nH]1 | Non-toxic | 42.7 10^-2mm | Non-toxic | Non-toxic | 57 10^-2mm | 52.8 10^-2mm | 41.8 | 48.8 10^-2mm | Non-toxic | Active | 11.6% | 17.2% | 4.7% | 5.2% | 10.2% |  | 
CS(=O)(=O)c1nc(-c2cccc(Br)c2)n[nH]1 | Non-toxic | 48.2 10^-2mm | Non-toxic | Non-toxic | 80.5 10^-2mm | 65.8 10^-2mm | 48.2 | 55.9 10^-2mm | Non-toxic | Active |  |  |  |  |  |  | 
